# From ChEMBL document CHEMBL1250467, “Design, synthesis, and anticonvulsant activity of new N-Mannich bases derived from spirosuccinimides and spirohydantoins” (Bioorg Med Chem, 2010)
# Calls of active or inactive are those of the source. The rule behind the calls is not given here.
# Assays:
# Mus musculus [1] = test: Anticonvulsant activity in CF1 albino mouse assessed as protection against electrically-induced seizure at 100 mg/kg, ip after 1 hr by 6Hz psychomotor seizure test; type: functional; details: route intraperitoneal
# Procedure, shortened: (§1)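 Male CF-1 mice, compound suspended in 0.5% methylcellulose/water, given ip at 100 mg/kg; four mice per time point (0.25, 0.5, 1, 2, 4 h). Corneal stimulation with 0.2 ms monopolar rectangular pulses at 6 Hz for 3 s from a constant-current device, mice manually restrained. A mouse counted as protected if normal exploratory behaviour resumed within 10 s; motor impairment was noted alongside.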
# Rattus norvegicus [2] = test: Anticonvulsant activity in Sprague-Dawley rat assessed as protection against maximal electroshock-induced seizures at 30 mg/kg po after 0.5 hrs; type: functional
# Procedure, shortened: (§2)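 Male Sprague–Dawley rats, four per group, given 30 mg/kg orally as a 0.5% methylcellulose/water suspension. MES protection scored at 0.25, 0.5, 1, 2 and 4 h after dosing, motor impairment checked in parallel; data are the number of the four rats protected.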
# Mus musculus [3] = test: Anticonvulsant activity in CF1 albino mouse assessed as protection against maximal electroshock-induced seizures at 300 mg/kg, ip after 0.5 hrs; type: functional, organism-based; set-up: dose 300 mg/kg
# Procedure, shortened: (§3)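 Male CF-1 mice; compounds suspended in 0.5% methylcellulose/water and injected ip at 30, 100 and 300 mg/kg. MES, scPTZ (pentylenetetrazole 85 mg/kg sc at the test time) and rotarod neurotoxicity were scored at 0.5 and 4 h. Value is the lowest dose active or toxic in half or more of the animals; signs such as ataxia or tremor were recorded.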
# Mus musculus [4] = test: Neurotoxicity in ip dosed CF1 albino mouse assessed as dose required to cause toxicity after 4 hrs by rotarod test; type: organism-based; details: in vivo; procedure, shortened: as §3
# Mus musculus [5] = test: Anticonvulsant activity in CF1 albino mouse assessed as protection against subcutaneous pentylenetetrazole-induced seizures at 300 mg/kg, ip after 0.5 hrs; type: functional, organism-based; set-up: dose 300 mg/kg; procedure, shortened: as §3
# Rattus norvegicus [6] = test: Anticonvulsant activity in po dosed Sprague-Dawley rat assessed as protection against maximal electroshock-induced seizures; type: functional
# Procedure, shortened: (§4)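 Male Sprague–Dawley rats dosed orally (0.5% methylcellulose/water suspension), groups of eight, tested at the previously estimated time of peak effect. Doses varied until at least three points lay in the 10–90% range of protection (MES, scPTZ) or minimal rotarod neurotoxicity. ED50/TD50 with 95% confidence intervals came from regression; PI = TD50/ED50.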
# Rattus norvegicus [7] = test: Anticonvulsant activity in Sprague-Dawley rat assessed as protection against maximal electroshock-induced seizures at 30 mg/kg po after 1 hr; type: functional; procedure, shortened: as §2
# Mus musculus [8] = test: Anticonvulsant activity in CF1 albino mouse assessed as protection against subcutaneous pentylenetetrazole-induced seizures at 300 mg/kg, ip after 4 hrs; type: functional, organism-based; set-up: dose 300 mg/kg; procedure, shortened: as §3
# Mus musculus [9] = test: Anticonvulsant activity in ip dosed CF1 albino mouse assessed as dose required to protect against maximal electroshock-induced seizures after 4 hrs; type: functional; procedure, shortened: as §3
# Rattus norvegicus [10] = test: Anticonvulsant activity in Sprague-Dawley rat assessed as protection against maximal electroshock-induced seizures at 30 mg/kg po after 4 hrs; type: functional; procedure, shortened: as §2
# Mus musculus [11] = test: Anticonvulsant activity in CF1 albino mouse assessed as protection against electrically-induced seizure at 100 mg/kg, ip after 0.5 hrs by 6Hz psychomotor seizure test; type: functional, organism-based; set-up: dose 100 mg/kg; procedure, shortened: as §1
# Rattus norvegicus [12] = test: Anticonvulsant activity in Sprague-Dawley rat assessed as protection against pilocarpine-induced status epilepticus at 600 mg/kg, ip measured after clonus of one of the fore limbs seizure stage; type: functional, organism-based; set-up: dose 600 mg/kg
# Procedure, shortened: (§5)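 Male Sprague–Dawley rats (150–180 g) received compound ip at 600 mg/kg, then a challenge dose of pilocarpine. Seizure severity graded on the Racine scale; rats were scored as protected or not, and body weight change was taken 24 h after the first stage III seizure.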
# Rattus norvegicus [13] = test: Anticonvulsant activity in po dosed Sprague-Dawley rat assessed as time required to peak protection against seizures; type: functional
# Rattus norvegicus [14] = test: Toxicity in Sprague-Dawley rat assessed as change in body weight at 600 mg/kg, ip measured after 24 hrs of clonus of one of the fore limbs seizure stage in protected rat; type: organism-based; set-up: dose 600 mg/kg, route intraperitoneal; details: in vivo; procedure, shortened: as §5
# [15] = Neurotoxicity in po dosed Sprague-Dawley rat by rotarod test; type: toxicity, organism-based; details: in vivo; procedure, shortened: as §4
# Rattus norvegicus [16] = test: Toxicity in Sprague-Dawley rat assessed as change in body weight at 600 mg/kg, ip measured after 24 hrs of clonus of one of the fore limbs seizure stage in non-protected rat; type: organism-based; set-up: dose 600 mg/kg, route intraperitoneal; details: in vivo; procedure, shortened: as §5
# Mus musculus [17] = test: Anticonvulsant activity in CF1 albino mouse assessed as protection against electrically-induced seizure at 100 mg/kg, ip after 4 hrs by 6Hz psychomotor seizure test; type: functional; procedure, shortened: as §1
# Mus musculus [18] = test: Anticonvulsant activity in CF1 albino mouse assessed as protection against electrically-induced seizure at 100 mg/kg, ip after 0.25 hrs by 6Hz psychomotor seizure test; type: functional, organism-based; set-up: dose 100 mg/kg; procedure, shortened: as §1
# Rattus norvegicus [19] = test: Anticonvulsant activity in Sprague-Dawley rat assessed as protection against maximal electroshock-induced seizures at 30 mg/kg po after 2 hrs; type: functional; procedure, shortened: as §2
# [20] = Displacement of [3H]batrachotoxin from neurotoxin site 2 of voltage-gated sodium channel in rat forebrain tissue; details: read-out: IC50
# Mus musculus [21] = test: Neurotoxicity in CF1 albino mouse at 300 mg/kg, ip after 0.5 hrs by rotarod test; type: toxicity, organism-based; set-up: dose 300 mg/kg, route intraperitoneal; details: in vivo; procedure, shortened: as §3
# Mus musculus [22] = test: Toxicity in CF1 albino mouse assessed as minimal motor impairment at 100 mg/kg, ip after 2 hrs; type: organism-based; set-up: dose 100 mg/kg, route intraperitoneal; details: in vivo; procedure, shortened: as §1
# Rattus norvegicus [23] = test: Anticonvulsant activity in Sprague-Dawley rat assessed as protection against pilocarpine-induced status epilepticus at 600 mg/kg, ip; type: functional, organism-based; set-up: dose 600 mg/kg; procedure, shortened: as §5
# Rattus norvegicus [24] = test: Anticonvulsant activity in Sprague-Dawley rat assessed as protection against maximal electroshock-induced seizures at 30 mg/kg po after 0.25 hrs; type: functional; procedure, shortened: as §2
# Rattus norvegicus [25] = species: Rattus norvegicus; test: Protection index, ratio of TD50 for Sprague-Dawley rat by rotarod test to ED50 for Sprague-Dawley rat by maximal electroshock test; type: functional; procedure, shortened: as §4
smiles,measurement,setting,value
O=C1CC2(CCc3ccccc3C2)C(=O)N1CN1CCN(c2cccc(C(F)(F)F)c2)CC1 (stereo not given),Activity,Mus musculus [1],25%
same,Activity,Rattus norvegicus [2],inactive
same,Activity,Mus musculus [3],inactive
same,Activity,Mus musculus [4],300 mg/kg
same,Activity,Mus musculus [5],inactive
same,ED50,Rattus norvegicus [6],9 mg/kg
same,Activity,Rattus norvegicus [7],75%
same,Activity,Mus musculus [8],inactive
same,Activity,Mus musculus [9],100 mg/kg
same,Activity,Rattus norvegicus [10],100%
same,Activity,Mus musculus [11],inactive
same,Activity,Rattus norvegicus [12],inactive
same,Time,Rattus norvegicus [13],2 h
same,Activity,Rattus norvegicus [14],Non-toxic
same,TD50,[15],> 250 mg/kg
same,Activity,Rattus norvegicus [16],15 g
same,Activity,Mus musculus [17],inactive
same,Activity,Mus musculus [18],inactive
same,Activity,Rattus norvegicus [19],75%
same,IC50,[20],9.28 µM
same,Activity,Mus musculus [21],Non-toxic
same,Activity,Mus musculus [22],Toxic
same,Activity,Rattus norvegicus [23],inactive
same,Activity,Rattus norvegicus [24],inactive
same,PI,Rattus norvegicus [25],>27.78
